Source: publication PMC7117380 (Veterinary Microbiology, 2017)

Key:
PRRSV 3CLSP (nsp4) = target: T1, PRRSV 3CLSP (nsp4) (Porcine reproductive and respiratory syndrome virus, UniProt A1E8J1); test: FRET assay of PRRSV 3CLSP; assay type: biochemical
T1 sequence (A1E8J1 1780-1983): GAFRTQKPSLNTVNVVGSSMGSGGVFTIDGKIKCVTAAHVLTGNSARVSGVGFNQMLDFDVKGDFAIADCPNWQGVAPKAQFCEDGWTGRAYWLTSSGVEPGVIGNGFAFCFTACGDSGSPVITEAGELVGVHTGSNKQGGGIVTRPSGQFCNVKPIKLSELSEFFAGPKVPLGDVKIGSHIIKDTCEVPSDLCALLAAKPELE

[1] = test system: PRRSV (HP-PRRSV WUH3 strain); test: TCID50 assay for PRRSV replication in MARC-145 cells; assay type: cell-based, porcine reproductive and respiratory syndrome virus; details: for Inhibition of PRRSV infection: 100 μM
PEDV 3CL protease (nsp5) = target: T2, PEDV 3CL protease (nsp5) (Porcine epidemic diarrhea virus, UniProt P0C6Y4); test: FRET assay of PEDV 3CL protease; assay type: biochemical
T2 sequence (P0C6Y4 2998-3299 limits assumed): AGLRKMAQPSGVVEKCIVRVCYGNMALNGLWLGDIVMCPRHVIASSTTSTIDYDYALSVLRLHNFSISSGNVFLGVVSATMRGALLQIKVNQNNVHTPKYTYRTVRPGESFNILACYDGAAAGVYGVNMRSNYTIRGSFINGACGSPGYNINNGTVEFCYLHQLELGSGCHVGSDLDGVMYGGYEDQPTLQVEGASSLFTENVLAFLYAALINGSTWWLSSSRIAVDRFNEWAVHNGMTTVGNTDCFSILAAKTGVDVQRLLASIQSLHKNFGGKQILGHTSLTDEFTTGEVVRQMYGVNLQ
How it was run: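 The assay used purified PEDV nsp5 (3CL protease) at 0.25 μM final and substrate Dabcyl-YNSTLQ↓AGLRKM-E-Edans at 10 μM. Test compound (6.25–500 μM) was preincubated with enzyme for 20 min at 37 °C, then incubated with substrate for 60 min at 37 °C. Fluorescence was read at ex 340/em 485, minus a no-protease background. Inhibition % came from the 60–0 min RFU change against control, and IC50 from nonlinear regression of triplicate runs.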

Cell viability assay = assay type: cell-based; details: African green monkey, Vero cells
How it was run: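 Confluent Vero cells in DMEM with 10% FBS at 37 °C, 5% CO2 were exposed to test compound at 50–500 μM for 72 h, with 0.1% DMSO as control. Viability was read by CellTiter-Glo luminescence. CC50 was fitted in GraphPad Prism from triplicate experiments (±SD).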

in vitro = assay type: cell-based; details: African green monkey
[2] = test system: PRRSV nucleocapsid (N) protein; test: Western blot of PRRSV nucleocapsid; assay type: cell-based, porcine reproductive and respiratory syndrome virus; details: MARC-145 cells; for PRRSV N protein detection (western blot): 100 μM; for PRRSV N protein level (western blot), dose response: 6.25–200 μM, 36 h
[3] = test system: PEDV nucleocapsid (N) protein; test: Western blot of PEDV nucleocapsid; assay type: cell-based, porcine epidemic diarrhea virus; details: Vero cells
EAV 3CLSP (nsp4) = target: T3, EAV 3CLSP (nsp4) (Equine arteritis virus, UniProt P19811); test: FRET assay of EAV 3CLSP; assay type: biochemical; details: 1 μM substrate, 12.5-500 μM compound
T3 sequence (P19811 1065-1268 limits assumed): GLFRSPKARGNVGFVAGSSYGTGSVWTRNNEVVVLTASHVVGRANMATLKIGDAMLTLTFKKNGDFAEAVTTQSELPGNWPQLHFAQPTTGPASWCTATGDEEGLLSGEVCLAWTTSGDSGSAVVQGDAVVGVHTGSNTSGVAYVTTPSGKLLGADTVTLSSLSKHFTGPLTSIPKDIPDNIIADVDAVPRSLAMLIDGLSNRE

PEDV (FJZZ strain) = test: TCID50 assay for PEDV replication in Vero cells; assay type: cell-based, porcine epidemic diarrhea virus

Cc1ccc(C(=O)c2ccc(O)cc2O)cc1 [Compound 2, (2,4-dihydroxyphenyl) (4-methylphenyl)methanone]
IC50 (PRRSV 3CLSP (nsp4)): 144 µM
Inhibition of PRRSV infection [1]: strongly inhibited PRRSV infection
IC50 (PEDV 3CL protease (nsp5)): 37.8 µM
CC50 at 72 h (Cell viability assay): > 500 µM
CC50 (in vitro): 480 µM
PRRSV N protein detection (western blot) [2]: no viral N protein was detectable
PRRSV N protein level (western blot), dose response [2]: decreased
PEDV N protein level (western blot), dose response [3]: decreased

Cc1cccc(C)c1C(=O)c1ccc(O)cc1O [Compound 3, (2,4-dihydroxyphenyl)(2,6-dimethylphenyl)methanone]
IC50 (PRRSV 3CLSP (nsp4)): 116 µM
Inhibition of PRRSV infection [1]: strongly inhibited PRRSV infection
PRRSV-3CLpro SI values (selectivity index) ([1]; PRRSV): ~8.5
IC50 (PEDV 3CL protease (nsp5)): 23.4 µM
CC50 at 72 h (Cell viability assay): > 500 µM
Protease activity of EAV 3CLSP (EAV 3CLSP (nsp4)): inhibited
CC50 (in vitro): 483 µM
PEDV-3CLpro SI values (selectivity index) (PEDV (FJZZ strain)): ~9.02
PRRSV N protein detection (western blot) [2]: no viral N protein was detectable
PRRSV N protein level (western blot), dose response [2]: decreased
PEDV N protein level (western blot), dose response [3]: decreased

Cc1ccncc1 [Compound 4, 4-methylpyridine]
IC50 (PRRSV 3CLSP (nsp4)): 148 µM
IC50 (PEDV 3CL protease (nsp5)): > 500 µM
Suppression of PRRSV replication (western blot) [2]: did not substantially suppress PRRSV replication

CC1CCN(c2ncnc3ccccc23)CC1 [Compound 5, 4-(4-methylpiperidin-1-yl)quinazoline]
IC50 (PRRSV 3CLSP (nsp4)): 173 µM
CC50 (in vitro): > 500 µM
viability at 72 h, 500 µM (in vitro): > 60%
PRRSV N protein level (western blot), dose response [2]: decreased
